From ChEMBL document CHEMBL1148606 (J Med Chem, 2006) come the findings set out here.

As usually defined, the inhibition is how much of the control response was suppressed. What is called Ki is the dissociation constant of the complex between target and ligand, obtained from inhibition or displacement. A lower Ki goes with tighter binding.

Common to all, as to type: cell-based
For test [1], the target named is T1, Adenosine receptor A2a (Homo sapiens, UniProt P29274). In words: Inhibition of [3H]CGS-21680 binding to human adenosine A2A receptor transfected in HEK293 cells at 10 uM.
T1 sequence (P29274 whole entry): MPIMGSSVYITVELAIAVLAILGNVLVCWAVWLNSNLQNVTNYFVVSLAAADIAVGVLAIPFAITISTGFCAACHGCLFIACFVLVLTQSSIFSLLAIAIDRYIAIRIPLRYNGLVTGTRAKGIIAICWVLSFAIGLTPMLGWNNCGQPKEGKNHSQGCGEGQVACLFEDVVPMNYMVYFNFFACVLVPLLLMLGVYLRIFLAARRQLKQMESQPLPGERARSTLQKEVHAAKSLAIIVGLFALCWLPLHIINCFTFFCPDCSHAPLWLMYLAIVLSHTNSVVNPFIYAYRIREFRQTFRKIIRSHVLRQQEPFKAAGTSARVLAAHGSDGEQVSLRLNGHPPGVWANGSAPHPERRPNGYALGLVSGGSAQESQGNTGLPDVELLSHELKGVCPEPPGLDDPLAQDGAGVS
The target of another test is T2, Adenosine receptor A1 (Homo sapiens, UniProt P30542).
T2 sequence (P30542 whole entry): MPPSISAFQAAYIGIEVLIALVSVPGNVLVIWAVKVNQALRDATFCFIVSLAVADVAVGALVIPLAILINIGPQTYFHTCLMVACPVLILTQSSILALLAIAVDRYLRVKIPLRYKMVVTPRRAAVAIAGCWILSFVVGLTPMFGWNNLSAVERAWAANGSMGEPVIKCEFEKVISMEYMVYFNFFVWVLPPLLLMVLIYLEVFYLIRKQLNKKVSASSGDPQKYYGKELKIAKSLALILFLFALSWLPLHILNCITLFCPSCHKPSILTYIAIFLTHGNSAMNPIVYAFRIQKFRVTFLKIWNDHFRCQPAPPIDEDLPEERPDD
In words: Displacement of [3H]R-PIA from human adenosine A1 receptor transfected in CHO cells. The procedure, abridged:
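Membranes (40 µg/tube) from CHO cells stably expressing human A1 receptor were incubated with 2 nM [3H]R-PIA at 25 °C for 60 min in 50 mM Tris·HCl pH 7.4 containing 10 mM MgCl2. Nonspecific binding defined with 10 µM CPA. Terminated by filtration through GF/B filters.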
(In a radioligand displacement assay an active substance lowers the binding of a labelled ligand.)

The target in a further test is T3, Adenosine receptor A3 (Homo sapiens, UniProt P0DMS8).
T3 sequence (P0DMS8 whole entry): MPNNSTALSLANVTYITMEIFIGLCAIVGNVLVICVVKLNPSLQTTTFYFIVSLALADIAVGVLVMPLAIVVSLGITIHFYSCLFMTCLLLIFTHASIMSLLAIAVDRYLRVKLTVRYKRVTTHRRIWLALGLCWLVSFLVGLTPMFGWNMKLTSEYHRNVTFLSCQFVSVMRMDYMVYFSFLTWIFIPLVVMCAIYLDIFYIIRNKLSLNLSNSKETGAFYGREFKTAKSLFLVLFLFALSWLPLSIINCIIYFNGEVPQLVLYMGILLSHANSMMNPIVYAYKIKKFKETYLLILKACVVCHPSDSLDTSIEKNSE
In words: Displacement of [125I]AB-MECA from human adenosine A3 receptor transfected in CHO cells.

Test [2] deals with T4, Adenosine receptor A1 (Homo sapiens) (UniProt P30542).
T4 sequence (whole entry): T2 sequence (P30542 whole entry)
In words: Inhibition of [3H]R-PIA binding to human adenosine A1 receptor transfected in CHO cells at 10 uM.

Test [3] concerns the target T1, Adenosine receptor A2a. In words: Displacement of [3H]CGS-21680 from human adenosine A2A receptor transfected in HEK293 cells. In short, it runs like this:
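Membranes (20 µg/tube) from HEK-293 cells stably expressing human A2A receptor, incubated with 15 nM [3H]CGS21680 at 25 °C for 60 min in 50 mM Tris·HCl pH 7.4 with 10 mM MgCl2. Nonspecific binding defined with 10 µM NECA. Terminated by filtration through GF/B filters.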

`CNc1nc(Cl)nc2c1ncn2[C@@H]1S[C@H](C(=O)NCCC(C)C)[C@@H](O)[C@H]1O` displayed an inhibition on Adenosine receptor A2a [1] of 14%. Also, the inhibition constant Ki at Adenosine receptor A1 came out at 4070 nM; on Adenosine receptor A3, 1.63 nM.
Regarding `O=C([C@H]1S[C@@H](n2cnc3c(NCc4cccc(I)c4)nc(Cl)nc32)[C@H](O)[C@@H]1O)N1CCN(c2ccc(F)cc2)CC1`, the inhibition at Adenosine receptor A2a [1] amounted to 12%; in test [2], 24%. The compound further yielded a Ki on Adenosine receptor A3 of 1440 nM.
Take `CNc1nc(Cl)nc2c1ncn2[C@@H]1S[C@H](C(=O)N2CCC(Cc3ccccc3)CC2)[C@@H](O)[C@H]1O`: the figures for the inhibition (on Adenosine receptor A2a [1]; in test [2]) were 6% and 10%, respectively. On Adenosine receptor A3, this compound gave an inhibition constant Ki of 3500 nM.
For the compound `CNC(=O)[C@H]1S[C@@H](n2cnc3c(NCc4ccccc4C)nc(Cl)nc32)[C@H](O)[C@@H]1O`, the Ki at Adenosine receptor A2a [3] stood at 1320 nM; at Adenosine receptor A1, 507 nM; on Adenosine receptor A3, 2.18 nM.
With `O=C(NC1CC1)[C@H]1S[C@@H](n2cnc3c(NCc4cccc(I)c4)nc(Cl)nc32)[C@H](O)[C@@H]1O`, the Ki at Adenosine receptor A2a [3] amounted to 326 nM; at Adenosine receptor A1, 92 nM; on Adenosine receptor A3, 2.96 nM.
Turning to `O=C(NCc1cccc(C(F)(F)F)c1)[C@H]1S[C@@H](n2cnc3c(NCc4cccc(I)c4)nc(Cl)nc32)[C@H](O)[C@@H]1O`, the results for the inhibition (at Adenosine receptor A2a [1]; in test [2]) were 11% and 0%, respectively. This compound also showed a Ki on Adenosine receptor A3 of 354 nM.
Consider `CNc1nc(Cl)nc2c1ncn2[C@@H]1S[C@H](C(=O)NCC2CC2)[C@@H](O)[C@H]1O`, for which, on Adenosine receptor A2a [1], the inhibition was determined as 44%. Besides, the Ki on Adenosine receptor A1 is 638 nM; at Adenosine receptor A3 it was 1.1 nM.
`CCNC(=O)[C@H]1S[C@@H](n2cnc3c(NC4CCCC4)nc(Cl)nc32)[C@H](O)[C@@H]1O`: the inhibitory constant (Ki) stood at 149 nM on Adenosine receptor A2a [3] and 2 nM on Adenosine receptor A1.
Consider `O=C([C@H]1S[C@@H](n2cnc3c(NC4CC4)nc(Cl)nc32)[C@H](O)[C@@H]1O)N1CCOCC1`, for which the inhibition came out at 11% on Adenosine receptor A2a [1] and 25% in test [2]. This compound showed an inhibition constant Ki at Adenosine receptor A3 of 4440 nM.
In the same order, the values of `CNc1nc(Cl)nc2c1ncn2[C@@H]1S[C@H](C(=O)N2CCOCC2)[C@@H](O)[C@H]1O` are 24%, 4% and 3870 nM.
Regarding `CCNC(=O)[C@H]1S[C@@H](n2cnc3c(NCc4cccc(I)c4)nc(Cl)nc32)[C@H](O)[C@@H]1O`, the Ki on Adenosine receptor A2a [3] turned out to be 292 nM; on Adenosine receptor A1, 144 nM; at Adenosine receptor A3 it was 0.89 nM.
Taken in the same sequence, the figures for `Cc1ccccc1CNc1nc(Cl)nc2c1ncn2[C@@H]1S[C@H](C(=O)NCC2CC2)[C@@H](O)[C@H]1O` were 3890 nM, 1980 nM and 29.7 nM.
In the same order, the values of `CNC(=O)[C@H]1S[C@@H](n2cnc3c(NC4CCCC4)nc(Cl)nc32)[C@H](O)[C@@H]1O` are 921 nM, 13.9 nM and 4.27 nM.
Taken in the same sequence, the figures for `Cc1ccccc1CNc1nc(Cl)nc2c1ncn2[C@@H]1S[C@H](C(=O)NC2CC2)[C@@H](O)[C@H]1O` were 202 nM, 76.7 nM and 27.8 nM.
Take `Cc1ccccc1CNc1nc(Cl)nc2c1ncn2[C@@H]1S[C@H](C(=O)N2CCOCC2)[C@@H](O)[C@H]1O`: the inhibition came out at 17% on Adenosine receptor A2a [1] and 4% in test [2]. Besides, at Adenosine receptor A3, the Ki was found to be 7670 nM.
In the same order, the values of `Cc1ccccc1CNc1nc(Cl)nc2c1ncn2[C@@H]1S[C@H](C(=O)N(C)C)[C@@H](O)[C@H]1O` are 22.5%, 0% and 632 nM.
For `CCNC(=O)[C@H]1S[C@@H](n2cnc3c(NCc4ccccc4C)nc(Cl)nc32)[C@H](O)[C@@H]1O`, the Ki came to 429 nM on Adenosine receptor A2a [3], 75.8 nM at Adenosine receptor A1 and 2.5 nM on Adenosine receptor A3.
For the compound `O=C(NCCC(c1ccccc1)c1ccccc1)[C@H]1S[C@@H](n2cnc3c(NCc4cccc(I)c4)nc(Cl)nc32)[C@H](O)[C@@H]1O`, the inhibition at Adenosine receptor A2a [1] came to 3%; in test [2], 5%. For the same compound, the Ki on Adenosine receptor A3 turned out to be 343 nM.
Taken in the same sequence, the figures for `CNc1nc(Cl)nc2c1ncn2[C@@H]1S[C@H](C(=O)NCc2cccc(F)c2)[C@@H](O)[C@H]1O` were 41%, 67% and 17.4 nM.
On to `O=C(NC1CC1)[C@H]1S[C@@H](n2cnc3c(NC4CC4)nc(Cl)nc32)[C@H](O)[C@@H]1O`, for which the values for the inhibitory constant (Ki) at Adenosine receptor A2a [3], on Adenosine receptor A1 and on Adenosine receptor A3 were 325 nM, 4.6 nM and 5.56 nM, respectively.
For the compound `CNc1nc(Cl)nc2c1ncn2[C@@H]1S[C@H](C(=O)NCCc2cccc(F)c2)[C@@H](O)[C@H]1O`, the values for the inhibition (on Adenosine receptor A2a [1]; in test [2]) were 30% and 15%, respectively. Affinity at Adenosine receptor A3 was put at a Ki of 85.6 nM.
`Cc1ccccc1CNc1nc(Cl)nc2c1ncn2[C@@H]1S[C@H](C(=O)N2CCC(Cc3ccccc3)CC2)[C@@H](O)[C@H]1O`: the inhibition came out at 15% at Adenosine receptor A2a [1] and 26% in test [2]. On Adenosine receptor A3, this compound came in with a Ki of 49200 nM.
Taken in the same sequence, the figures for `CNc1nc(Cl)nc2c1ncn2[C@@H]1S[C@H](C(=O)N2CCN(c3ccc(F)cc3)CC2)[C@@H](O)[C@H]1O` were 34%, 28% and 2700 nM.
For `CNc1nc(Cl)nc2c1ncn2[C@@H]1S[C@H](C(=O)NC2CC2)[C@@H](O)[C@H]1O`, the inhibitory constant (Ki) came out at 2770 nM on Adenosine receptor A2a [3], 47.8 nM on Adenosine receptor A1 and 2.82 nM at Adenosine receptor A3.
In the case of `O=C([C@H]1S[C@@H](n2cnc3c(NCc4cccc(I)c4)nc(Cl)nc32)[C@H](O)[C@@H]1O)N1CCOCC1`, the inhibition at Adenosine receptor A2a [1] came out at 4%; in test [2], 18%. The compound also had a Ki at Adenosine receptor A3 of 510 nM.
For `CNc1nc(Cl)nc2c1ncn2[C@@H]1S[C@H](C(=O)N(C)C)[C@@H](O)[C@H]1O`, the inhibition at Adenosine receptor A2a [1] came to 12%; in test [2] it was 10%. Besides, the affinity at Adenosine receptor A3 corresponds to a Ki of 1500 nM.
Take `CCNC(=O)[C@H]1S[C@@H](n2cnc3c(NC4CC4)nc(Cl)nc32)[C@H](O)[C@@H]1O`: the Ki stood at 604 nM on Adenosine receptor A2a [3], 3.2 nM on Adenosine receptor A1 and 0.67 nM at Adenosine receptor A3.
On to `CNc1nc(Cl)nc2c1ncn2[C@@H]1S[C@H](C(=O)NCCC(c2ccccc2)c2ccccc2)[C@@H](O)[C@H]1O`, for which the values for the inhibition (on Adenosine receptor A2a [1]; in test [2]) were 15% and 20%, respectively. At Adenosine receptor A3, this compound came in with an inhibitory constant (Ki) of 415 nM.
In the same order, the values of `CC(C)CCNC(=O)[C@H]1S[C@@H](n2cnc3c(NCc4cccc(I)c4)nc(Cl)nc32)[C@H](O)[C@@H]1O` are 31%, 31% and 41.9 nM.
For `O=C(NCC1CC1)[C@H]1S[C@@H](n2cnc3c(NCc4cccc(I)c4)nc(Cl)nc32)[C@H](O)[C@@H]1O`, the values for the Ki on Adenosine receptor A2a [3], on Adenosine receptor A1 and at Adenosine receptor A3 were 2220 nM, 1720 nM and 3.64 nM, respectively.
For `O=C(NCCc1ccccc1)[C@H]1S[C@@H](n2cnc3c(NCc4cccc(I)c4)nc(Cl)nc32)[C@H](O)[C@@H]1O`, the inhibition worked out at 11% at Adenosine receptor A2a [1] and 20% in test [2]. The compound further registered an inhibition constant Ki at Adenosine receptor A3 of 433 nM.
Take `CNC(=O)[C@H]1S[C@@H](n2cnc3c(NC)nc(Cl)nc32)[C@H](O)[C@@H]1O`: the inhibition on Adenosine receptor A2a [1] is 20%.
As to `CNC(=O)[C@H]1S[C@@H](n2cnc3c(NC4CC4)nc(Cl)nc32)[C@H](O)[C@@H]1O`, the inhibition constant Ki came out at 4890 nM on Adenosine receptor A2a [3], 37.3 nM at Adenosine receptor A1 and 2.24 nM on Adenosine receptor A3.
With `O=C([C@H]1S[C@@H](n2cnc3c(NCc4cccc(I)c4)nc(Cl)nc32)[C@H](O)[C@@H]1O)N1CCC(Cc2ccccc2)CC1`, the inhibition at Adenosine receptor A2a [1] is 17%; in test [2], 38%. On Adenosine receptor A3, the Ki amounted to 878 nM.
In the case of `O=C([C@H]1S[C@@H](n2cnc3c(NC4CC4)nc(Cl)nc32)[C@H](O)[C@@H]1O)N1CCC(Cc2ccccc2)CC1`, the values for the inhibition (at Adenosine receptor A2a [1]; in test [2]) were 33% and 32%, respectively. The same compound returned a Ki at Adenosine receptor A3 of 4020 nM.
Consider `O=C(NC1CCC1)[C@H]1S[C@@H](n2cnc3c(NCc4cccc(I)c4)nc(Cl)nc32)[C@H](O)[C@@H]1O`, for which the inhibition constant (Ki) at Adenosine receptor A2a [3] worked out at 549 nM; on Adenosine receptor A1, 126 nM; on Adenosine receptor A3 it was 18.2 nM.
On Adenosine receptor A2a [1], `O=C(NCc1cccc(Cl)c1)[C@H]1S[C@@H](n2cnc3c(NCc4cccc(I)c4)nc(Cl)nc32)[C@H](O)[C@@H]1O` had an inhibition of 28%. In addition, the Ki came to 1710 nM at Adenosine receptor A1 and 308 nM on Adenosine receptor A3.
